Laboratory results taken from ChEMBL document CHEMBL1127730, “Bicyclic hydantoins with a bridgehead nitrogen. Comparison of anticonvulsant activities with binding to the neuronal voltage-dependent sodium channel” (J Med Chem, 1994).
The source made the active and inactive calls. The rule behind the calls is not given here.

Columns and labels:
Mus musculus [1] = test: Anticonvulsant activity was measured as inhibition of convulsions by rotarod test in Phase-I by intraperitoneal administration in mice; assay type: functional
Outline: (§1)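 Mice dosed ip and tested 30 min later. Phase I screen is qualitative: maximal electroshock and subcutaneous metrazol (scMet) seizure tests, plus a rotorod test for neurotoxicity. Reported as the best active dose in mg/kg, with animals protected (or toxic) over the number tested. Run by the NINDS Antiepileptic Drug Development Program.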

Mus musculus [2] = test: Number of animals protected or toxic compared to number tested in subcutaneous administration in mice; 1/1; assay type: functional; outline: as §1
Mus musculus [3] = test: Number of animals protected or toxic compared to number tested maximal electric shock (MES) method in Phase-I by intraperitoneal administration in mice; 3/3; assay type: functional; outline: as §1
[4] = target: Sodium channel alpha subunits; brain (Types I, II, III) (Rattus norvegicus, UniProt P04775+P04774+P08104); test: Inhibition of binding to sodium channel of rat cerebral cortex; assay type: tissue-based
Outline: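 Rat cerebral cortex synaptosomes (~1 mg protein) incubated 40 min at 25 °C with 10 nM [3H]BTX-B, 50 μg/mL scorpion venom and test compound at seven concentrations. Filtration, ice-cold buffer washes, scintillation counting. Nonspecific binding defined with 300 μM veratridine. Triplicate runs with 40 μM DPH control tube. IC50 by Probit analysis, excluding doses giving <10% or >90% inhibition.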

Mus musculus [5] = test: Number of animals protected or toxic compared to number tested rotarod test in Phase-I by intraperitoneal administration in mice; 8/8; assay type: functional, organism-based; outline: as §1
Mus musculus [6] = test: Anticonvulsant activity was measured as inhibition of convulsions by maximal electric shock (MES) method in Phase-I by intraperitoneal administration in mice; assay type: functional; outline: as §1
[7] = Partition coefficient (logP); assay type: physicochemical; settings: octanol/water
Outline: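 Calculated rather than measured: the parent-structure log P value is summed with π contributions for the substituents. Both sets of constants come from published tables.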

Mus musculus [8] = test: Anticonvulsant activity was measured by maximal electric shock (MES) method in Phase -II by intraperitoneal administration in mice; assay type: functional; settings: ip
Outline: (§2)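 Phase II quantification in mice dosed ip: ED50 against maximal electroshock seizures and rotorod neurotoxic TD50, both in mg/kg. The 95% confidence intervals are given in brackets. Run by the NINDS Antiepileptic Drug Development Program.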

Mus musculus [9] = test: Anticonvulsant activity was measured as inhibition of convulsions by subcutaneous administration in mice; assay type: functional; outline: as §1
Mus musculus [10] = test: Anticonvulsant activity was measured by rotarod test in Phase -II by intraperitoneal administration in mice; assay type: functional; settings: ip; outline: as §2
Mus musculus [11] = test: Time taken for measure Anticonvulsant activity in Phase -II by intraperitoneal administration in mice; assay type: functional
Mus musculus [12] = test: Number of animals protected or toxic compared to number tested in subcutaneous administration in mice; 3/4; assay type: functional, organism-based; outline: as §1
Mus musculus [13] = test: Number of animals protected or toxic compared to number tested rotarod test in Phase-I by intraperitoneal administration in mice; 4/4; assay type: functional; outline: as §1
Mus musculus [14] = test: Number of animals protected or toxic compared to number tested in subcutaneous administration in mice; 4/4; assay type: functional; outline: as §1
Mus musculus [15] = test: Number of animals protected or toxic compared to number tested maximal electric shock (MES) method in Phase-I by intraperitoneal administration in mice; 1/3; assay type: functional; outline: as §1
Mus musculus [16] = test: Number of animals protected or toxic compared to number tested maximal electric shock (MES) method in Phase-I by intraperitoneal administration in mice; 1/1; assay type: functional; outline: as §1
Mus musculus [17] = test: Number of animals protected or toxic compared to number tested rotarod test in Phase-I by intraperitoneal administration in mice; 1/4; assay type: functional; outline: as §1

Row | Structure (SMILES) | Activity (Mus musculus [1]) [mg/kg] | Activity (Mus musculus [2]) | Activity (Mus musculus [3]) | IC50 [4] [µM] | Activity (Mus musculus [5]) | Activity (Mus musculus [6]) [mg/kg] | logP [7] | ED50 (Mus musculus [8]) [mg/kg] | Activity (Mus musculus [9]) [mg/kg] | TD50 (Mus musculus [10]) [mg/kg] | Time (Mus musculus [11]) [h] | Activity (Mus musculus [12]) | Activity (Mus musculus [13]) | Activity (Mus musculus [14]) | Activity (Mus musculus [15]) | Activity (Mus musculus [16]) | Activity (Mus musculus [17])
1 | O=C1OC2(c3ccccc3)CCCCCN1C2=O (stereo not drawn) | 100 | Active | 3 | 160 | Active | 100 | 3.05 | 66 | 100 | 147 | 0.25 |  |  |  |  |  | 
2 | CCCCC1(c2ccccc2)NC(=O)NC1=O (stereo not drawn) |  |  |  | 103 |  |  | 2.46 |  |  |  |  |  |  |  |  |  | 
3 | CCCCC1(c2ccccc2)NC(=O)N(C)C1=O (stereo not drawn) |  |  |  | 285 |  |  | 3.01 |  |  |  |  |  |  |  |  |  | 
4 | O=C1NC(=O)C(c2ccccc2)(c2ccccc2)N1 [PHENYTOIN] |  |  |  |  |  |  | 2.46 | 10 |  |  | 2 |  |  |  |  |  | 
5 | O=C1NC2(c3ccccc3)CCCCN1C2=O (stereo not drawn) | 300 |  | 3 | 700 |  | 100 | 2.01 |  | 100 |  |  | Weak activity | Active |  |  |  | 
6 | CN1C(=O)OC(C)(C)C1=O [TRIMETHADIONE] |  |  |  | > 1000 |  |  | -0.37 |  |  | 810 | 1 |  |  |  |  |  | 
7 | CCCCCC1(c2ccccc2)NC(=O)NC1=O (stereo not drawn) |  |  |  | 39 |  |  | 2.96 |  |  |  |  |  |  |  |  |  | 
8 | O=C1NC2(c3ccccc3)CCCCCN1C2=O (stereo not drawn) | 300 |  | 3 | 427 |  | 100 | 2.51 | 86 | >300 | 124 | 0.25 |  | 4 |  |  |  | 
9 | NC(=O)C1(c2ccccc2)CCCCCNC1=O (stereo not drawn) | 300 |  |  |  |  | 100 |  |  | 300 |  |  |  | 4 | 4 | 1 |  | 
10 | O=C1O[C@@]2(c3ccccc3)CCCCN1C2=O | >300 | 1 |  |  |  | >300 | 2.65 |  | 300 |  |  |  |  |  |  |  | 
11 | CCCC1(c2ccccc2)NC(=O)NC1=O (stereo not drawn) | 100 |  |  | 162 |  | 30 | 1.96 | 25 | 100 | 85 | 1 |  | 4 | 4 |  | 1 | 
12 | CCC1(c2ccccc2)OC(=O)N(C)C1=O (stereo not drawn) | 300 | 1 |  |  |  | 300 | 2.65 |  | 30 | 504 | 0.5 |  |  |  |  | 1 | 1
